Tests used:
[1] = system: HCT116N cells (MMR-proficient) and HCT116O cells (MMR-deficient); type: cell-based
[2] = system: HCT116N and HCT116O cells; assay: MTT cytotoxicity assay; type: cell-based; conditions: 72 h
Summary of the method: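 HCT116N and HCT116O cells are seeded at 50,000 cells/well in 96-well format and exposed to test compound for 72 h. MTT labelling follows for 4 h at 37 °C under 5% CO2, and formazan is dissolved in acidified SDS. The read-out is A570 minus A690 background. Percent viability is formazan of treated over untreated cells. Differential cytotoxicity is the difference in percent viability between the two lines.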

[3] = Metalloinsertor pH titrations; type: physicochemical; conditions: chrysi immine proton; ambient temperature, 0.1 M NaCl; racemic mixtures
Summary of the method: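 Test compound at 25 μM in 0.1 M NaCl is titrated from about pH 4.5 to 10.5 and back with 6 mM NaOH or 10 mM HCl, with pH followed by electrode. A UV-vis spectrum is recorded after each addition. Absorbance at one strongly changing wavelength is plotted against pH, and pKa is taken from the inflection of the sigmoid. Values from three separate experiments are pooled and averaged.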

[4] = system: DNA hairpin 5′-[…]-3′ with CC mismatch; assay: Covalent DNA binding assay; conditions: 30 min at 37 °C; neutral phosphate buffer or 5 mM glutathione
[5] = system: HCT116O cells (MMR-deficient); assay: Cell death mode flow cytometry assay; type: cell-based; conditions: 72 h
Summary of the method: (§1)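 HCT116 cells, grown in RPMI 1640 with 10% FBS, glutamine, non-essential amino acids, pyruvate, penicillin/streptomycin and 400 μg/mL G418 at 37 °C under 5% CO2, are exposed to test compound (0–0.5 μM) for 72 h. They are then trypsinized, washed in cold PBS, pelleted and resuspended in PBS at 10^6 cells/mL. Staining is 30 min with propidium iodide (1 μg/mL final) plus YO-PRO-1 (50 nM final). Flow-cytometry events are gated as live, apoptotic, necrotic or dead.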

[6] = system: HCT116N cells (MMR-proficient); assay: Cell death mode flow cytometry assay; type: cell-based; conditions: 72 h
Summary of the method: as §1

[7] = system: 36-mer DNA duplex containing a CC mismatch; type: binding
[8] = system: matched sites in the DNA duplex; assay: Binding competition gels with [Rh; conditions: competition with 4 μM [Rh(bpy)2(phi)]3+; up to 1:15 DNA:complex; data not shown

Compound | concentration required for optimal differential activity [1] [µM] | optimal concentration for differential cytotoxicity [2] [nM] | pKa [3] | differential inhibition (difference in %BrdU incorporation between HCT116N and HCT116O cells) [1] [%] | further results
N.N.[Cl][Pt][Cl] [cisplatin, cis-diamminedichloroplatinum, reference compound] |  |  |  |  | concentration required for optimal biological activity [1]: 6 μM
[Rh(HDPA)2(chrysi)]^3+ [reference compound] | 10 | 25000 |  |  | 
[Rh(chrysi)(phen)(DPE)]Cl2 [[Rh(chrysi)(phen)(DPE)]^2+] | 3 | 6000 | 8.7 ± 0.2 | 55 ± 2 | 
[Rh(chrysi)(phen)(PPE)]Cl2 [[Rh(chrysi)(phen)(PPE)]^2+] | 1 | 720 | 8.9 ± 0.4 | 53 ± 7 | covalent DNA binding [4]: no covalent DNA binding
[Rh(chrysi)(phen)(PPO)]Cl2 [[Rh(chrysi)(phen)(PPO)]^2+] | 0.3 | 320 | 8.3 ± 0.3 | 62 ± 2 | mode of cell death ([5]; 0.2 or 0.5 μM, HCT116O versus HCT116N): induces necrosis preferentially in the MMR-deficient HCT116O cell line; live cells ([5]; HCT116O, 0.2 μM): 28 ± 6%; necrotic cells ([5]; HCT116O, 0.2 μM): 13 ± 2%; cells in the apoptotic region ([5]; HCT116O, following metalloinsertor treatment): 17 ± 7%; live cells ([6]; 0.2 μM): 57 ± 7%; cells in the apoptotic region ([6]; following metalloinsertor treatment): 25 ± 7%
[Rh(chrysi)(phen)(PyOctanol)]Cl2 [[Rh(chrysi)(phen)(PyOctanol)]^2+] |  | 480 |  |  | 
Δ-[Rh(chrysi)(phen)(DPE)]^2+ |  |  |  |  | lower binding affinity for mismatched DNA as compared to Δ-[Rh(bpy)2(chrysi)]3+ [7]: ~5 fold; binding at matched sites [8]: no binding at matched sites
Λ-[Rh(chrysi)(phen)(DPE)]^2+ |  |  |  |  | binding at matched sites [8]: no binding at matched sites
